Measured values from article PMC7286548 (Cell chemical biology, 2020).

Key:
[1] = biological target: T1, PI5P4Kα (Homo sapiens, UniProt P48426); assay: Radiometric TLC kinase assay; type: biochemical
T1 sequence (P48426 1-406): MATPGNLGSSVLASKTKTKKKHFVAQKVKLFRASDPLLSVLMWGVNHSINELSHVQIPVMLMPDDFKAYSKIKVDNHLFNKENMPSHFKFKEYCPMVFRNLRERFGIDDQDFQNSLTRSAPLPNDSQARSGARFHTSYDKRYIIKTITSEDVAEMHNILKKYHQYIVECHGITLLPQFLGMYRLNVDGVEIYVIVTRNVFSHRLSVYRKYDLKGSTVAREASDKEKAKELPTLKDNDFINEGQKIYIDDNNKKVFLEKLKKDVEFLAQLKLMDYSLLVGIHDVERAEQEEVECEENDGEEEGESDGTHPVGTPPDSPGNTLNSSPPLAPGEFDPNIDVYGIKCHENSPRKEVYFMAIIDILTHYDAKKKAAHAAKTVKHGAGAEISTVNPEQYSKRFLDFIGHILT
In short: (§1)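 Purified PI5P4K (0.1 μg) was preincubated with DMSO or test compound at various concentrations in 50 mM HEPES pH 7.4, 10 mM MgCl2. Sonicated lipid substrate, 10 μM unlabeled ATP and [γ-32P]ATP were then added. Reaction ran 10 min at room temperature. Radiolabeled PI(4,5)P2 product was quantified by phosphorimager.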

[2] = biological target: T2, PI5P4Kβ (Homo sapiens, UniProt P78356); assay: Radiometric TLC kinase assay; type: biochemical
T2 sequence (P78356 1-416): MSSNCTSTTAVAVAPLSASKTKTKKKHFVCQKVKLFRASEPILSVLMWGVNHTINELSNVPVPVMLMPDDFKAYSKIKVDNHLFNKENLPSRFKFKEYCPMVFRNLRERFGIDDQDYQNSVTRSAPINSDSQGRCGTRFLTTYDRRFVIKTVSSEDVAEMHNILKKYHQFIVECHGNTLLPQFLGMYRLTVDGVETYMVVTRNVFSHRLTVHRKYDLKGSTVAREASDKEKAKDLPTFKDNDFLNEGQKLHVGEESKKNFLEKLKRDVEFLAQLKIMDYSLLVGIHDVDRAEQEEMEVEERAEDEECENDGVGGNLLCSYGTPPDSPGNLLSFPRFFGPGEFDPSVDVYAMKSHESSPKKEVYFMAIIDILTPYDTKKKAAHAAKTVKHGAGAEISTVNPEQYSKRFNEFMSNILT
In short: as §1

[3] = biological target: T3, PI5P4Kγ (Homo sapiens, UniProt Q8TBX8); assay: Radiometric TLC kinase assay; type: biochemical; settings: Fig. S1B-C
T3 sequence (Q8TBX8 1-421): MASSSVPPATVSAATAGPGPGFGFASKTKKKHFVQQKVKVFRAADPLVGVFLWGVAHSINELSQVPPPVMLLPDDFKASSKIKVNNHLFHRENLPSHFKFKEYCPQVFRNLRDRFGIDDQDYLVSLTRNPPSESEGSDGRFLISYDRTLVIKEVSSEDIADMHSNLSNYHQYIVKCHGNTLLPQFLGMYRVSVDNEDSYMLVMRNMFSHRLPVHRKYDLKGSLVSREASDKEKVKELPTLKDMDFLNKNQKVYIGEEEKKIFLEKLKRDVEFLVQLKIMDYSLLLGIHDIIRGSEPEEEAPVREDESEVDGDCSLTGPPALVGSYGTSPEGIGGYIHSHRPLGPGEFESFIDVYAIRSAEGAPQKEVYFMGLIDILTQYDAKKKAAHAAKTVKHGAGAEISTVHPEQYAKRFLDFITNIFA

[4] = biological target: T1, PI5P4Kα; assay: Intact electrospray MS covalent labeling; type: binding; settings: within 2 h; 5 μM inhibitor, 37°C
In short: (§2)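 Intact mass read by LC-ESI-MS on reversed phase. Modified site mapped by TCEP (10 mM final) reduction, iodoacetamide (22.5 mM final) alkylation, Asp-N or Glu-C digestion overnight at 37°C, then nanoLC-MS.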

[5] = biological target: T2, PI5P4Kβ; assay: Intact electrospray MS covalent labeling; type: binding; settings: within 2 h; 5 μM inhibitor, 37°C
In short: as §2

[6] = biological target: T4, PIKfyve (Homo sapiens, UniProt Q9Y2I7); assay: DiscoverX KINOMEScan; type: binding
[7] = biological target: T4, PIKfyve; assay: Fixed time-point ADP-Glo assay; type: biochemical
[8] = biological target: PI4P5Kα (Homo sapiens, UniProt Q99755); assay: Lipid kinase off-target inhibition assay; type: biochemical; settings: Fig. S3C
[9] = biological target: PI4P5Kβ (Homo sapiens, UniProt O14986); assay: Lipid kinase off-target inhibition assay; type: biochemical; settings: Fig. S3C
[10] = biological target: PI4P5Kγ (Homo sapiens, UniProt O60331); assay: Lipid kinase off-target inhibition assay; type: biochemical; settings: Fig. S3C
[11] = test system: PIKfyve; assay: Vacuolar enlargement assay in Vero cells; type: cell-based
[12] = biological target: top off-targets except for BRK and ABL1; assay: Z'LYTE kinase assay; type: biochemical; settings: Fig. S4A
In short: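 ATP at apparent Km. Kinases tested were TYK2, RPS6KA4 (MSK2), CSNK2A2 (CK2α2), KIT and PDGFRB.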

[13] = test system: PI5P4K; assay: Competitive streptavidin pulldown after pre-treating HEK293T cells; type: cell-based
In short: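 HEK293T cells grown to 90–95% confluence were pretreated 6h with DMSO or varying test compound concentrations, then washed twice in cold PBS. Lysis on ice 60 min with protease inhibitors, cleared 20,000 × g 15 min at 4°C, protein-equalized by BCA. Lysates were rotated overnight at 4°C with 1 μM biotinylated probe, then 2h at RT, then on streptavidin resin 2h at 4°C. Beads washed ×5, boiled in LDS 95°C 10 min, immunoblotted.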

[14] = test system: AML/ALL cell lines; assay: 72 h Cell-Titer Glo proliferation assay; type: cell-based; settings: all six AML/ALL cell lines
In short: (§3)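 Cells plated in 96- or 384-well format and treated with test compound over a concentration range for 72h. Viability read by CellTiter-Glo luminescence. Leukemia lines cultured per ATCC/DSMZ recommendations in 5% CO2. K562 and KU812F came from an outside lab.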

[15] = test system: K562 and KU812F; assay: Proliferation of BCR-ABL translocation containing cell lines; type: cell-based; settings: Fig. S4C
In short: as §3

[16] = test system: HeLa cells; assay: TFEB nuclear localization immunofluorescence; type: cell-based; settings: 0.25-1.0 μM overnight
[17] = test system: HeLa cells; assay: RFP-GFP-LC3B tandem sensor autophagy flux assay; type: cell-based; settings: 1 μM, 16 hours
In short: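 HeLa cells (DMEM, 10% FBS) on coverslip-bottomed dishes were transduced with 40 particles/cell of the RFP-GFP-LC3B tandem sensor and cultured 16–24h. They were then exposed to DMSO, 50 μM chloroquine or 1 μM test compound for 16h. Live imaging at 37°C in phenol red-free DMEM by spinning-disk confocal microscopy.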

T4 sequence (Q9Y2I7 whole entry): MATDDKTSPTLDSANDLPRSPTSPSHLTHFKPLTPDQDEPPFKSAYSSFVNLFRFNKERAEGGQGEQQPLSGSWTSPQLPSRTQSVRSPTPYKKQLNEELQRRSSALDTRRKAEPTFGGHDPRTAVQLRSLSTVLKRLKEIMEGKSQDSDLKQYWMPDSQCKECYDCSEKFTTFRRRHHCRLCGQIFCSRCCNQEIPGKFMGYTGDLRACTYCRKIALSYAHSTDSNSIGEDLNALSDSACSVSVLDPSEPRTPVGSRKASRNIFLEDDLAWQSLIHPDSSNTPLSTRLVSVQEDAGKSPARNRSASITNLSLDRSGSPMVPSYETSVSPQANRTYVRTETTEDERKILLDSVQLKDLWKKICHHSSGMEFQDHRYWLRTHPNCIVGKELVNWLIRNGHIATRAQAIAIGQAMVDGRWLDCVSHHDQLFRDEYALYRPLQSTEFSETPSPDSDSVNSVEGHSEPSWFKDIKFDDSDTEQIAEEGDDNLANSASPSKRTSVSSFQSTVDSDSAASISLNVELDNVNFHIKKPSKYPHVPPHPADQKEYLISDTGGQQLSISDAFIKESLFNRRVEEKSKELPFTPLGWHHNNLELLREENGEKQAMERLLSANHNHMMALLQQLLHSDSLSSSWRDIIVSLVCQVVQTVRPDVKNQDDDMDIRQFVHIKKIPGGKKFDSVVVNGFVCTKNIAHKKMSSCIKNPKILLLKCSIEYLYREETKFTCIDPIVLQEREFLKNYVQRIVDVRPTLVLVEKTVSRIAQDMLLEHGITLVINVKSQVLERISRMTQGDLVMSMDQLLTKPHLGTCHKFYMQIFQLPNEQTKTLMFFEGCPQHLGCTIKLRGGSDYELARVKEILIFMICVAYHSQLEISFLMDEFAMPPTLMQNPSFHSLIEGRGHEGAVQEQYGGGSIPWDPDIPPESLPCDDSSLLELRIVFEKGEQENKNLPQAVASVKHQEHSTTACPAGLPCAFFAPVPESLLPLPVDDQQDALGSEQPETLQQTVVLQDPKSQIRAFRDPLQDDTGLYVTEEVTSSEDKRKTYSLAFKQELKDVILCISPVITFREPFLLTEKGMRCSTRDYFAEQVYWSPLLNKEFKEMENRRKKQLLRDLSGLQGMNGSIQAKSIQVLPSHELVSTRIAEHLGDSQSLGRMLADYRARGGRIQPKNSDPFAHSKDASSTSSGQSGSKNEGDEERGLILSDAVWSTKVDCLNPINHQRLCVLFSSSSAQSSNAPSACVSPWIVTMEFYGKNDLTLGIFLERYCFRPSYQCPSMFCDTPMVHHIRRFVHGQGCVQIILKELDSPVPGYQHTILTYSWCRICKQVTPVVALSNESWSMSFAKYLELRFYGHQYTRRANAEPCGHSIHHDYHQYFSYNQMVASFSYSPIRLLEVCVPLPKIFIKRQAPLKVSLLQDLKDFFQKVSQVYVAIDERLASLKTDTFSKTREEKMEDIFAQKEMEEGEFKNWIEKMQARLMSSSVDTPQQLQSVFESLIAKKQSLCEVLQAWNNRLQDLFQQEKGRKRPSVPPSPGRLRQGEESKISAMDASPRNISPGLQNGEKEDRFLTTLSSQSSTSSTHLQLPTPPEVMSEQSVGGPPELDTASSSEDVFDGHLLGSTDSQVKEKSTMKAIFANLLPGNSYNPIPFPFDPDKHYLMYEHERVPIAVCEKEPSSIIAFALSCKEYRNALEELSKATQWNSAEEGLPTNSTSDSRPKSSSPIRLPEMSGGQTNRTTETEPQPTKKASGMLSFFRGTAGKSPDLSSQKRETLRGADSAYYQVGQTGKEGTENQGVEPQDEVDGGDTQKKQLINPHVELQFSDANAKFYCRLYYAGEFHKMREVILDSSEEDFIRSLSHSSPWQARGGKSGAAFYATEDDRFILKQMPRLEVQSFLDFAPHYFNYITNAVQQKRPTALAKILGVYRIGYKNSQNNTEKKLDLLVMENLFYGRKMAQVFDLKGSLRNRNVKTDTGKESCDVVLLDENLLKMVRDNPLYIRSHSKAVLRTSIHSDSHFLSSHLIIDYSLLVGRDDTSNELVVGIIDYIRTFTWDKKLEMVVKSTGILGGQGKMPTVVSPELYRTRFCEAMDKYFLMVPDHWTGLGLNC
PI4P5Kγ, sequence (O60331 whole entry): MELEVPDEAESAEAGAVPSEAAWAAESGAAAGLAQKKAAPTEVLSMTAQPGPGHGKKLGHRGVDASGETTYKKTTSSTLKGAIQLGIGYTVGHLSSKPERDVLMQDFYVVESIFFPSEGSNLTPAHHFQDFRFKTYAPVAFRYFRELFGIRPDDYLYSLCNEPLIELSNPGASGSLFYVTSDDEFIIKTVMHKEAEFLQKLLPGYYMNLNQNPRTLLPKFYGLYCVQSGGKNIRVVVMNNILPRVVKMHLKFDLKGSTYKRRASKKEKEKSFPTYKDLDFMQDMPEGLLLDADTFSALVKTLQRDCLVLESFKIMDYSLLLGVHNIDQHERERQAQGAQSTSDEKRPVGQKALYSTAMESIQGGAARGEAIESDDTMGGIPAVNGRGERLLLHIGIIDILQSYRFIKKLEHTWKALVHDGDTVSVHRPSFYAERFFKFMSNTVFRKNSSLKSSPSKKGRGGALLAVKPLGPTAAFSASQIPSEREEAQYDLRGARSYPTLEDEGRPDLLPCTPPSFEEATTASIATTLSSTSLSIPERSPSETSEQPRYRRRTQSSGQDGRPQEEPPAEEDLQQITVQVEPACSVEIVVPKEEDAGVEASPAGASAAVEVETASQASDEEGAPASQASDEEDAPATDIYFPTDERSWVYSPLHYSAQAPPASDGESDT
PI4P5Kα, sequence (Q99755 whole entry): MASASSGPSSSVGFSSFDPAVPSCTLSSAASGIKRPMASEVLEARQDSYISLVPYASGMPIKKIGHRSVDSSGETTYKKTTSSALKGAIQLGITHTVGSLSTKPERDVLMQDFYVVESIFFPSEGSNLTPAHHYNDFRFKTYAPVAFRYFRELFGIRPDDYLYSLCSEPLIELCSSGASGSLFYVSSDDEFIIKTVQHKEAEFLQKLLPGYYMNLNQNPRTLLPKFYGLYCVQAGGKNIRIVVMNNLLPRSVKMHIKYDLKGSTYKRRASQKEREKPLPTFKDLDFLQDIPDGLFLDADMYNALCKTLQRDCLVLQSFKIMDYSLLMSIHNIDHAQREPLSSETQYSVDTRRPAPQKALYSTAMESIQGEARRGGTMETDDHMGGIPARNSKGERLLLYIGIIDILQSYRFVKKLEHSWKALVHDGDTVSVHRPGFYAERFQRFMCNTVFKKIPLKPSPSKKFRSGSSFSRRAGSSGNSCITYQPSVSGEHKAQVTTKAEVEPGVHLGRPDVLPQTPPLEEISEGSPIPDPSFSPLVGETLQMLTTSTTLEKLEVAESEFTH
PI4P5Kβ, sequence (O14986 whole entry): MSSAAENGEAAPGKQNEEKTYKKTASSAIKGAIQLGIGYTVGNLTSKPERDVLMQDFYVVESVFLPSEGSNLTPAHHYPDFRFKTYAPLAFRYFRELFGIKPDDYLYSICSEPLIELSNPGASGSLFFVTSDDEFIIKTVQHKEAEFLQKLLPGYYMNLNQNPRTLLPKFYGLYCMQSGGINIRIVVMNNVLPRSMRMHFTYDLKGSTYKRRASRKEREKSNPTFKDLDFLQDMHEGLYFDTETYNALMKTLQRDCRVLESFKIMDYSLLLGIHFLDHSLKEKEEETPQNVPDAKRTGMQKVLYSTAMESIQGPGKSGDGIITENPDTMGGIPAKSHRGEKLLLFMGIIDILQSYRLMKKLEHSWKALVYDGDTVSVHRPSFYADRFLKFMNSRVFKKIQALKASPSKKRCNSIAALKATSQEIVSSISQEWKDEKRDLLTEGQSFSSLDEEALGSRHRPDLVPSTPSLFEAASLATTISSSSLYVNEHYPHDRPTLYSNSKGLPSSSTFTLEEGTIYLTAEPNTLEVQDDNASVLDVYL

In the case of CN(C)C/C=C/C(=O)Nc1cccc(C(=O)Nc2ccc(Nc3nccc(-c4cccnc4)n3)cc2)c1 [JNK-IN-7, reference compound], the “inhibition of kinase activity (in words)” value ([1]; Fig. S1B-C) is reported as “inhibit”, the “inhibition of kinase activity (in words)” value ([2]; Fig. S1B-C) is reported as “inhibit” and the “inhibition of kinase activity (in words)” value [3] is reported as “inhibit”.
CN(C)C/C=C/C(=O)Nc1ccc(C(=O)Nc2cccc(Nc3cc(-c4c[nH]c5ccccc45)ncn3)c2)cc1 [THZ-P1-2] was tested, and the “inhibition of PI-4,5-P2 formation” value ([1]; 0.7 μM) was “approximately 75%”, the “inhibition of PI-4,5-P2 formation” value ([2]; 0.7 μM) was ~50% and the covalent labeling [4] was 100%. The covalent labeling [5] was 100%, the “% DMSO control” value [6] was 6.4 % DMSO control and the IC50 [7] was 40 nM. The “IC50 (in words)” value [8] was “low micromolar”, the “IC50 (in words)” value [9] was “low micromolar” and the “IC50 (in words)” value [10] was “low micromolar”. For the same molecule, the “inhibition of PIKfyve in cells (in words)” value ([11]; 1 μM) was “failed to show inhibition”, the “IC50 (in words)” value [12] was “micromolar range” and the “earliest time of on-target engagement in washout pulldown” value ([13]; 1 μM compound treatment, washout at 2 and 4 hours) was 2 h. The “competition of pulldown by 1 μM dtb-THZ-P1-2 (in words)” value ([13]; pre-treatment of HEK293T cells) was “compete and block pulldown”, the “anti-proliferative IC50 (in words)” value [14] was “low micromolar range” and the “potency at killing cells versus imatinib, nilotinib and dasatinib (in words)” value [15] was “markedly less potent”. The “nuclear TFEB accumulation (in words)” value [16] was “increase”, the “GFP signal of RFP-GFP-LC3B sensor (in words)” value [17] was “marked increase” and the “RFP signal of RFP-GFP-LC3B sensor (in words)” value [17] was “moderate increase”.
In the case of Cc1cccc(/C=N/Nc2cc(N3CCOCC3)nc(OCCc3ccccn3)n2)c1 [apilimod, reference compound], the “concentration causing substantial vacuolar enlargement” value ([11]; positive control) is reported as 10 nM.
